Screens from PubChem BioAssay.
EBI2 block – antagonists of human EBI2 receptor | P32249 | EBI2 beta-arrestin recruitment, luminescence, 7a,25-OHC stimulated | inhibition, % at 5 µM | actives 0.81% (n = 360,000); in the data active = inhibition above about 38%;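 also: enzyme fragment complementation signal reports receptor beta-arrestin coupling in cells; 0% = agonist plus DMSO wells and 100% = wells without agonist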
Target sequence (P32249 whole entry, looked up, the tested form may be a part): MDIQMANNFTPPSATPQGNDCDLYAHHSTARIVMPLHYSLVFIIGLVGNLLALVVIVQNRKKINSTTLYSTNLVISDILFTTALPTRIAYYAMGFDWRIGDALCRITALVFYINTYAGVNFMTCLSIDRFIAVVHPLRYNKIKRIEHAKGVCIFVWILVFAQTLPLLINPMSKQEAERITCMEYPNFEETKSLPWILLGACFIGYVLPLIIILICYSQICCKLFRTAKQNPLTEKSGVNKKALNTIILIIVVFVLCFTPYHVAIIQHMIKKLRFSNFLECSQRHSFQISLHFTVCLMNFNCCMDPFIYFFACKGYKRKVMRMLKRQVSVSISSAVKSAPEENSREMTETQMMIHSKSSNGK
CXCR6 block – blocks human CXCR6 beta-arrestin recruitment. O00574. CHO-K1 PathHunter CXCR6 beta-arrestin, luminescence. inhibition, % at 20 µM. actives 0.36% (n = 360,000); in the data active = inhibition above about 34%, passing the limit was not always enough;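 also: antagonist mode with CXCL16 agonist at 10 nM final; 0% = 10 nM CXCL16 with DMSO and 100% = unstimulated wells without agonist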
iPSC survival up – enhancers of human iPSC single-cell survival; hiPSC single-cell survival, ATPlite luminescence; 100% = ROCK inhibitor wells, 0% = DMSO; actives 0.044% (n = 360,000); survival enhancement, % at 20 µM; in the data active = survival enhancement above about 18%;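 also: cells exposed to compounds for 16 hours before the ATP read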
APJ antagonist – APJ receptor antagonism; P35414; CHO-K1 APJ beta-arrestin complementation, luminescence; inhibition, % at 20 µM; actives 0.32% (n = 330,000);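 active = inhibition above about 40% at 20 µM, limit read from the data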;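 also: cells challenged with 10 nM apelin-13 agonist together with compound; plate controls were apelin-13 plus DMSO wells for no effect and DMSO wells lacking apelin-13 for full effect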
APJ agonist – activates the human apelin receptor APJ | P35414 | CHO-K1 APJ PathHunter beta-arrestin, luminescence; 0% DMSO wells, 100% apelin | activation, % at 20 µM | actives 0.11% (n = 330,000) | AID 2520;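 active = activation more than six SD over the plate average, tested at 20 µM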;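 also: 0% = DMSO alone and 100% = apelin-13 at 10 nM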
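Assay system: CHO-K1 cells stably expressing ProLink-tagged human APJ and arrestin–beta-gal acceptor. Compound dosing: 20 µM single point, 1% DMSO. Times: 16-18 h seeding, 90 min dark compound exposure, 60 min detection. Detection: beta-gal luminescence. Evaluation: APJ–arrestin association signal. Controls: negative DMSO alone, positive Apelin-13 at 10 nM.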
CCR6 antagonist – antagonists of human CCR6 receptor | CHO-K1 CCR6 PathHunter beta-arrestin, luminescence, CCL20-stimulated | P51684 | inhibition, % at 20 µM | AID 493098 | actives 0.49% (n = 340,000);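 active = compounds whose inhibition of the agonist-driven luminescence signal at 20 µM reaches about 50%, limit read from the data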;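 also: cells stimulated with CCL20 at 14 nM final; plate controls were DMSO with CCL20 for no effect and DMSO without agonist for full effect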
EBI2 antag conf – confirmation of human EBI2 receptor antagonists | shares compounds with EBI2 block | EBI2 beta-arrestin luminescence, 7a,25-OHC antagonism | inhibition, % at 5 µM | actives 29% (n = 2,400);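 active = inhibition of at least 50%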
EBI2 ag – activates EBI2, counter-screen for EBI2 antagonists; activation, % at 5 µM; AID 652000; 2,400 tested, under 10 active; shares compounds with EBI2 block; EBI2-expressing cells, agonist mode, luminescence, 60 min; 0% vehicle, 100% 7α,25-dihydroxycholesterol control;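 active = activation of at least 50%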
bGal counter – inhibits E. coli beta-galactosidase, counter-screen for EBI2 antagonists. actives 1% (n = 2,400). inhibition, % at 5 µM. AID 652176. shares compounds with EBI2 block. purified beta-galactosidase, luminescent Galacton Star, 15 min;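 active = replicate-average signal at least 3 plate SD below neutral wells, shown as high inhibition, flagging enzyme-inhibiting false positives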;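 also: 0% = DMSO wells with enzyme and 100% = wells lacking enzyme; higher means stronger loss of beta-gal luminescence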
* = called active by the depositor; nt = no result shown. Most compounds without a hit are left out; they make up all but 1.5% or so of the library.

SMILES	EBI2 block	CXCR6 block	iPSC survival up	APJ antagonist	APJ agonist	CCR6 antagonist	EBI2 antag conf	EBI2 ag	bGal counter
CCN(CC(=O)NCc1ccc(Cl)cc1)C(=O)c1cc(OC)cc(OC)c1	6.9	0.3	0.3	4.1	-1.8	-6.7	nt	nt	nt
CCCn1nc([N+](=O)[O-])c(C(C#N)c2nc3ccccc3o2)c(Cl)c1=O (stereo not drawn)	3.1	30.8	-1.3	37.9	-3.8	49.5	nt	nt	nt
O=C1C=C(c2ccc3c(c2)oc2ccccc23)C[C@@H](c2ccc(Cl)cc2)C1	62.4*	10.3	1.3	0.7	-4.6	5.0	22.6	2.1	5.0
CC(=O)c1cccc(CN2CCCCC2C(=O)Nc2ccc(Oc3ccccc3)nc2)c1 (stereo not drawn)	70.7*	-15.2	0.4	3.5	8.0	14.7	48.8	0.5	7.8
CC(C)CC1OC(C)Cc2[nH][nH]c(=O)c21 (stereo not drawn)	-19.9	-4.4	0.8	nt	nt	nt	nt	nt	nt
NS(=O)(=O)c1ccc(CCNC(=O)COC(=O)C2CCC2)cc1	-0.7	1.0	0.3	0.8	2.3	0.8	nt	nt	nt
CSc1ccc(/C=N/NC(=O)CN2CCN(Cc3ccc(Cl)cc3)CC2)cc1	50.0*	-12.0	-0.4	2.1	-3.2	-2.9	34.0	-0.8	-9.7
O=C(COC(=O)c1cc([N+](=O)[O-])ccc1N1CCOCC1)c1ccc(OC(F)F)cc1OC(F)F	43.5*	16.0	0.6	17.6	-4.5	16.5	18.3	0.1	8.2
COc1ccc([C@H]2CN(c3ccc(OC)cc3)C(=O)[C@@H]2CC(=O)Nc2ccccc2)cc1	46.4*	14.1	-1.4	nt	nt	nt	52.5*	-0.7	-14.2
Cc1cccc(C(=O)N2CCN(CCNC(=O)C(=O)Nc3ccc(F)cc3)CC2)c1	-3.8	-9.9	0.0	11.7	-3.0	15.3	nt	nt	nt
O=C(Nc1ccccc1)c1ccc(CN2CCC(Cc3ccccc3)CC2)cc1	64.7*	10.6	-0.1	9.0	-3.7	19.2	31.8	-0.6	5.7
CCCCn1c(SCC(=O)NNC(=O)c2ccccc2)n[nH]c1=O	-12.7	4.6	-0.4	0.5	-2.2	-6.7	nt	nt	nt
O=C(CSc1ccc(Cl)cc1)N1CCC(c2nc3ccccc3s2)CC1	82.5*	0.4	0.8	-30.2	-3.1	5.0	66.4*	0.9	-8.3
COc1ccc(NC(=O)c2ccc(CN3CCN(c4ccccc4)CC3)cc2)cc1	60.6*	5.1	1.9	8.5	-1.2	-12.4	22.7	1.5	8.3
O=C(COc1ccccc1)N1CCN(c2nnc(-c3ccccc3)c3ccccc23)CC1	71.2*	-1.8	-2.0	-15.1	-3.0	-3.9	46.9	0.1	-11.8
Cn1ccnc1Sc1cc(NCCCO)c([N+](=O)[O-])c2nonc12	-16.8	40.0	1.7	38.1	-3.3	22.7	nt	nt	nt
O=C(N/N=C/c1ccc(Cl)cc1Cl)c1cccc(F)c1	44.6*	1.1	4.4	4.4	-1.0	7.7	40.6	2.4	3.0
Cc1ccc(CCNC(=O)c2nnc(CS(=O)(=O)c3ccccc3)o2)cc1	0.8	0.6	2.4	1.6	0.2	-2.4	nt	nt	nt
CC(OC(=O)Cn1cnc2c1c(=O)n(C)c(=O)n2C)C(=O)NC1(C#N)CCCCC1 (stereo not drawn)	1.3	-10.3	-0.1	-52.5	-2.3	1.5	nt	nt	nt
O=C1C=C(c2cccc(Br)c2)C[C@@H](c2ccc(Cl)cc2)C1	46.5*	-9.6	2.2	6.5	-4.2	19.0	13.1	-0.5	-13.0
CCOc1ccc(C(C)C)cc1S(=O)(=O)N1CCN(C(=O)c2ccco2)CC1	-0.7	0.2	1.0	5.9	1.8	0.5	nt	nt	nt
CCOC(=O)[C@H]1[C@H]2COc3ccc(C)cc3[C@@H]2N2C(=O)[C@@H](CO)NC(=O)[C@@]12C	-13.9	-2.0	7.8	-7.9	-2.9	8.0	nt	nt	nt
